Source: ChEMBL document CHEMBL1124257, “An examination of O-2-isocephems as orally absorbable antibiotics” (J Med Chem, 1988)
Converted amounts (≈) assume the structure as drawn.

Key:
Escherichia coli [1] = test: Protective dose (PD50) against Escherichia coli infected mice; type: functional; conditions: read-out: PD50
Outline: (§1)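 Male Swiss-Webster mice (20 ± 2 g) were challenged intraperitoneally with enough bacteria to kill untreated controls within 72 h. Drug was given orally by gavage twice: at 0 and 2 h after E. coli challenge, or at 1 and 3.5 h after S. pneumoniae challenge. PD50 is the dose in mg/kg per dose that protects 50% of animals.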

Escherichia coli [2] = test: Minimum inhibitory concentration (MIC) […] against Escherichia coli.; type: functional
Outline: (§2)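 For each organism, an overnight culture was grown in Mueller-Hinton broth at 37 °C. Twofold microtiter dilutions in Nutrient Broth covered 0.005–125 µg/mL. Each well received about 10^4 organisms, and plates were incubated 18 h at 37 °C. MIC was the lowest concentration giving no visible growth.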

Enterococcus faecalis = test: Minimum inhibitory concentration (MIC) against Streptococcus faecalis by 2-fold microdilution technique.; type: functional; outline: as §2
Haemophilus influenzae = test: Minimum inhibitory concentration (MIC) against Haemophilus influenzae by 2-fold microdilution technique.; type: functional; outline: as §2
Streptococcus pyogenes = test: Minimum inhibitory concentration (MIC) against Streptococcus pyogenes by 2-fold microdilution technique; type: functional; outline: as §2
Streptococcus pneumoniae [3] = test: Minimum inhibitory concentration (MIC) against Streptococcus pneumoniae by 2-fold microdilution technique; type: functional; outline: as §2
Escherichia coli [4] = test: Minimum inhibitory concentration (MIC) against Escherichia coli by 2-fold microdilution technique.; type: functional; outline: as §2
Streptococcus pneumoniae [5] = test: Minimum inhibitory concentration (MIC) […] against Streptococcus pneumoniae.; type: functional; outline: as §2
Proteus mirabilis = test: Minimum inhibitory concentration (MIC) against Proteus mirabilis by 2-fold microdilution technique.; type: functional; outline: as §2
Staphylococcus aureus = test: Minimum inhibitory concentration (MIC) against Staphylococcus aureus by 2-fold microdilution technique.; type: functional; outline: as §2
Klebsiella pneumoniae = test: Minimum inhibitory concentration (MIC) against Klebsiella pneumoniae by 2-fold microdilution technique.; type: functional; outline: as §2
Streptococcus pneumoniae [6] = test: Protective dose (PD50) against Streptococcus pneumoniae infected mice; type: functional; conditions: for ED50: Streptococcus pneumoniae, read-out: PD50; outline: as §1
[7] = (§3) Cmax was measured in mice after an oral dose of 50 mg/kg.; type: ADME, organism-based; set-up: dose 50 mg/kg, route oral; conditions: mouse, in vivo
Outline: (§4)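 Male Swiss-Webster mice (20 ± 2 g) were given a single 50 mg/kg oral dose by gavage. Blood concentrations and urine levels were measured by microbiological assay, and urinary recovery was taken over 0–6 h.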

Mus musculus [8] = organism: Mus musculus; test: Percentage of dose recovered after 0-6 hr in the urine of mice was measured.; type: ADME, organism-based; conditions: in vivo; outline: as §4
Mus musculus [9] = test: Area under curve(AUC) was measured in mice after oral administration.; type: ADME, organism-based; set-up: concentration or dose not given beside the values; unit not given here; conditions: in vivo; outline: as §4
[10] = Half life was measured.; type: ADME; outline: as §4
Mus musculus [11] = test: as §3; type: ADME, organism-based; set-up: dose 50 mg/kg, route oral; conditions: in vivo; outline: as §4
Mus musculus [12] = test: Area under curve(AUC) was measured in mice after oral administration (50 mg/kg); type: ADME, organism-based; conditions: in vivo; outline: as §4
[13] = Escherichia coli, read-out: MIC
[14] = Enterococcus faecalis, read-out: MIC
[15] = Haemophilus influenzae, read-out: MIC
[16] = Streptococcus pyogenes, read-out: MIC
[17] = Streptococcus pneumoniae, read-out: MIC
[18] = Proteus mirabilis, read-out: MIC
[19] = Staphylococcus aureus, read-out: MIC
[20] = Klebsiella pneumoniae, read-out: MIC

Compound | ED50 (Escherichia coli [1]) [mg/kg] | MIC (Escherichia coli [2]; [13]) [µg/mL] | MIC (Enterococcus faecalis; [14]) [µg/mL] | MIC (Haemophilus influenzae; [15]) [µg/mL] | MIC (Streptococcus pyogenes; [16]) [µg/mL] | MIC (Streptococcus pneumoniae [3]; [17]) [µg/mL] | MIC (Escherichia coli [4]; [13]) [µg/mL] | MIC (Streptococcus pneumoniae [5]; [17]) [µg/mL] | MIC (Proteus mirabilis; [18]) [µg/mL] | MIC (Staphylococcus aureus; [19]) [µg/mL] | MIC (Klebsiella pneumoniae; [20]) [µg/mL] | ED50 (Streptococcus pneumoniae [6]) [mg/kg] | Cmax [7] [ng/mL] | Urinary recovery (% of dose, 0-6 h) (Mus musculus [8]) [%] | AUC (Mus musculus [9]) | half-life [10] [min] | further results
N[C@@H](C(=O)N[C@@H]1C(=O)N2C(C(=O)O)=C(/C=C\C(F)(F)F)OC[C@H]12)c1ccc(O)cc1 (relative stereo) | > 50 | 2 (≈ 4.68 µM) | 0.06 (≈ 0.14 µM) | 2 (≈ 4.68 µM) | 0.008 (≈ 0.0187 µM) | 0.016 (≈ 0.0374 µM) | 2 (≈ 4.68 µM) | 0.016 (≈ 0.0374 µM) | 16 (≈ 37.4 µM) | 0.5 (≈ 1.17 µM) | 32 (≈ 74.9 µM) | 2.7 |  |  |  |  | 
C=CCC1=C(C(=O)O)N2C(=O)[C@@H](NC(=O)[C@H](N)c3ccc(O)cc3)[C@H]2SC1 |  |  | 18 (≈ 46.2 µM) | 1 (≈ 2.57 µM) | 0.016 (≈ 0.0411 µM) | 0.03 (≈ 0.077 µM) | 4 (≈ 10.3 µM) |  | 1 (≈ 2.57 µM) | 0.13 (≈ 0.334 µM) | 4 (≈ 10.3 µM) |  | 45000 | 79 | 41 | 34 | 
N[C@@H](C(=O)N[C@@H]1C(=O)N2C(C(=O)O)=C(Cl)CS[C@H]12)c1ccccc1.O [CEFACLOR] |  |  | 16 | 1 | 0.25 | 0.5 | 1 |  | 0.25 | 0.25 | 1 |  |  |  |  |  | 
CCCC1=C(C(=O)O)N2C(=O)[C@@H](NC(=O)[C@H](N)c3ccc(O)cc3)[C@H]2CO1 |  |  | 0.03 (≈ 0.0799 µM) |  | 0.004 (≈ 0.0107 µM) | 0.008 (≈ 0.0213 µM) | 2 (≈ 5.33 µM) |  | 4 (≈ 10.7 µM) | 0.06 (≈ 0.16 µM) | 16 (≈ 42.6 µM) |  |  |  |  |  | 
C=CCC1=C(C(=O)O)N2C(=O)[C@@H](NC(=O)[C@H](N)c3ccc(O)cc3)[C@H]2CO1 | 9.2 | 4 (≈ 10.7 µM) | 1 (≈ 2.68 µM) | 2 (≈ 5.36 µM) | 0.008 (≈ 0.0214 µM) | 0.03 (≈ 0.0804 µM) | 2 (≈ 5.36 µM) | 0.016 (≈ 0.0429 µM) | 1 (≈ 2.68 µM) | 0.13 (≈ 0.348 µM) | 16 (≈ 42.9 µM) | 1 | 31000 | 46 | 32 | 32 | 
N[C@@H](C(=O)N[C@@H]1C(=O)N2C(C(=O)O)=C(C3CC3)OC[C@H]12)c1ccc(O)cc1 | > 50 | 4 (≈ 10.7 µM) | 1 (≈ 2.68 µM) | 8 (≈ 21.4 µM) | 0.016 (≈ 0.0429 µM) | 0.03 (≈ 0.0804 µM) | 4 (≈ 10.7 µM) | 0.03 (≈ 0.0804 µM) | 2 (≈ 5.36 µM) | 0.25 (≈ 0.67 µM) | 16 (≈ 42.9 µM) | 3.6 |  |  |  |  | 
C/C=C/C1=C(C(=O)O)N2C(=O)[C@@H](NC(=O)[C@H](N)c3ccc(O)cc3)[C@H]2CO1 (relative stereo) | > 50 | 2 (≈ 5.36 µM) | 1 (≈ 2.68 µM) | 2 (≈ 5.36 µM) | 0.016 (≈ 0.0429 µM) | 0.03 (≈ 0.0804 µM) | 2 (≈ 5.36 µM) | 0.03 (≈ 0.0804 µM) | 0.5 (≈ 1.34 µM) | 0.25 (≈ 0.67 µM) | 8 (≈ 21.4 µM) | 1.8 | 11000 | 5 | 30 | 110 | 
N[C@@H](C(=O)N[C@@H]1C(=O)N2C(C(=O)O)=C(/C=C/C(F)(F)F)OC[C@H]12)c1ccc(O)cc1 | > 50 | 4 (≈ 9.36 µM) | 0.13 (≈ 0.304 µM) | 2 (≈ 4.68 µM) | 0.008 (≈ 0.0187 µM) | 0.016 (≈ 0.0374 µM) | 4 (≈ 9.36 µM) | 0.016 (≈ 0.0374 µM) | 16 (≈ 37.4 µM) | 0.5 (≈ 1.17 µM) | 16 (≈ 37.4 µM) | > 12.5 |  |  |  |  | 
C/C=C/C1=C(C(=O)O)N2C(=O)[C@@H](NC(=O)[C@H](N)c3ccc(O)cc3)[C@H]2SC1.O (relative stereo; 57) [CEFPROZIL, (E)-] |  |  |  |  |  |  |  |  |  |  |  |  |  | 65 | 45 |  | Cmax (Mus musculus [11]): 35 µg/mL; MIC (Escherichia coli [2]): 8 µg/mL; MIC (Enterococcus faecalis): 4 µg/mL; MIC (Haemophilus influenzae): 4 µg/mL; MIC (Streptococcus pyogenes): 0.03 µg/mL; MIC (Streptococcus pneumoniae [3]): 0.06 µg/mL; MIC (Escherichia coli [4]): 8 µg/mL; MIC (Streptococcus pneumoniae [5]): 0.06 µg/mL; MIC (Proteus mirabilis): 1 µg/mL; MIC (Staphylococcus aureus): 0.25 µg/mL; MIC (Klebsiella pneumoniae): 8 µg/mL; T1/2 [10]: 47 min; PD50 (Streptococcus pneumoniae [6]): 0.5 mg/kg
C/C=C/C1=C(C(=O)O)N2C(=O)[C@@H](NC(=O)[C@H](N)c3ccc(O)cc3)[C@H]2SC1.O (relative stereo; 56) [CEFPROZIL, (E)-] | 1.2 |  | 2 | 2 | 0.016 | 0.03 |  |  |  | 0.13 |  | 0.4 | 46000 | 85 | 42 | 29 | MIC (Escherichia coli [2]): 2 µg/mL; MIC (Escherichia coli [4]): 1 µg/mL; MIC (Streptococcus pneumoniae [5]): 0.016 µg/mL; MIC (Proteus mirabilis): 0.25 µg/mL; MIC (Klebsiella pneumoniae): 2 µg/mL
C=CC1=C(C(=O)O)N2C(=O)[C@@H](NC(=O)[C@H](N)c3ccc(O)cc3)[C@H]2CO1 | 2.1 | 2 (≈ 5.57 µM) | 0.5 (≈ 1.39 µM) | 1 (≈ 2.78 µM) | 0.016 (≈ 0.0445 µM) | 0.03 (≈ 0.0835 µM) | 2 (≈ 5.57 µM) | 0.03 (≈ 0.0835 µM) | 0.5 (≈ 1.39 µM) | 0.13 (≈ 0.362 µM) | 8 (≈ 22.3 µM) | 0.8 | 26000 | 73 |  | 39 | AUC (Mus musculus [12]): 30 µg/mL
C/C=C\C1=C(C(=O)O)N2C(=O)[C@@H](NC(=O)[C@H](N)c3ccc(O)cc3)[C@H]2CO1 (relative stereo) | 19 | 2 (≈ 5.36 µM) | 1 (≈ 2.68 µM) | 2 (≈ 5.36 µM) | 0.016 (≈ 0.0429 µM) | 0.03 (≈ 0.0804 µM) | 2 (≈ 5.36 µM) | 0.03 (≈ 0.0804 µM) | 1 (≈ 2.68 µM) | 0.25 (≈ 0.67 µM) | 16 (≈ 42.9 µM) | 0.3 | 15000 | 25 | 23 | 52 | 
CC1=C(C(=O)O)N2C(=O)[C@@H](NC(=O)[C@H](N)c3ccccc3)[C@H]2SC1 [CEPHALEXIN ANHYDROUS] |  |  | 32 (≈ 92.1 µM) | 4 (≈ 11.5 µM) | 0.5 (≈ 1.44 µM) | 0.5 (≈ 1.44 µM) | 8 (≈ 23 µM) |  | 4 (≈ 11.5 µM) | 0.5 (≈ 1.44 µM) | 16 (≈ 46.1 µM) |  |  |  |  |  | 
CC1=C(C(=O)O)N2C(=O)[C@@H](NC(=O)[C@H](N)c3ccc(O)cc3)[C@H]2CO1 | 11 | 8 (≈ 23 µM) | 16 (≈ 46.1 µM) | 8 (≈ 23 µM) | 0.13 (≈ 0.374 µM) | 0.13 (≈ 0.374 µM) | 8 (≈ 23 µM) | 0.13 (≈ 0.374 µM) | 4 (≈ 11.5 µM) | 1 (≈ 2.88 µM) | 8 (≈ 23 µM) | 2.1 |  |  |  |  | 
C=CC1=C(C(=O)O)N2C(=O)[C@@H](NC(=O)[C@H](N)c3ccc(O)cc3)[C@H]2SC1 |  |  | 2 (≈ 5.33 µM) |  | 0.03 (≈ 0.0799 µM) | 0.03 (≈ 0.0799 µM) | 4 (≈ 10.7 µM) |  | 4 (≈ 10.7 µM) | 0.25 (≈ 0.666 µM) | 16 (≈ 42.6 µM) |  | 22000 |  | 21 | 29 | 
N[C@@H](C(=O)N[C@@H]1C(=O)N2C(C(=O)O)=COC[C@H]12)c1ccc(O)cc1 | 6.2 | 4 (≈ 12 µM) | 32 (≈ 96 µM) | 2 (≈ 6 µM) | 0.25 (≈ 0.75 µM) | 1 (≈ 3 µM) | 4 (≈ 12 µM) | 1 (≈ 3 µM) | 4 (≈ 12 µM) | 1 (≈ 3 µM) | 8 (≈ 24 µM) | 33 |  |  |  |  | 
